Test results from ChEMBL document CHEMBL3259675, “Novel N-substituted sophoridinol derivatives as anticancer agents” (Eur J Med Chem, 2014).

Test system: HepG2
Assay: Antiproliferative activity against human HepG2 cells assessed as growth inhibition at 10 ug/ml after 48 hrs by MTT assay
Format: functional
Settings: HepG2, 48 h
Outline: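 Cell lines from ATCC, grown in MEM-EBSS with 10% FBS and 1% penicillin-streptomycin at 37 °C, 5% CO2. Seeded at 4000 cells/well, left 24 h, then exposed to a concentration series for 48 h. Growth read by MTT. Percent inhibition was computed at each concentration and IC50 derived from it. Triplicate determinations, reported as mean SD.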

Row | SMILES | inhibition at 10 µg/mL
1 | COC(=O)CCC[C@H]1NC[C@H]2CCCN3CCC[C@H]1[C@H]23 | 33.4%
2 | CCCN1C[C@H]2CCCN3CCC[C@@H]([C@H]23)[C@H]1CCCC(=O)OC | 24.9%
3 | COC(=O)CCC[C@@H]1[C@H]2CCCN3CCC[C@H](CN1CC(C)C)[C@@H]23 | 26.8%
4 | COC(=O)CCC[C@@H]1[C@H]2CCCN3CCC[C@H](CN1Cc1ccccc1F)[C@@H]23 | 60.8%
5 | COC(=O)CCC[C@@H]1[C@H]2CCCN3CCC[C@H](CN1Cc1cccc(F)c1)[C@@H]23 | 81.8%
6 | COC(=O)CCC[C@@H]1[C@H]2CCCN3CCC[C@H](CN1Cc1ccc(F)cc1)[C@@H]23 | 73.1%
7 | COC(=O)CCC[C@@H]1[C@H]2CCCN3CCC[C@H](CN1Cc1cccc(Cl)c1)[C@@H]23 | 84.9%
8 | COC(=O)CCC[C@@H]1[C@H]2CCCN3CCC[C@H](CN1Cc1ccc(Br)cc1)[C@@H]23 | 89.6%
9 | COC(=O)CCC[C@@H]1[C@H]2CCCN3CCC[C@H](CN1Cc1ccncc1)[C@@H]23 | 29.9%
10 | COC(=O)CCC[C@@H]1[C@H]2CCCN3CCC[C@H](CN1Cc1ccco1)[C@@H]23 | 16.6%
11 | CCCN1C[C@H]2CCCN3CCC[C@@H]([C@H]23)[C@H]1CCCC(=O)O | 25.3%
12 | CC(C)CN1C[C@H]2CCCN3CCC[C@@H]([C@H]23)[C@H]1CCCC(=O)O | 10.7%
13 | O=C(O)CCC[C@@H]1[C@H]2CCCN3CCC[C@H](CN1Cc1ccccc1)[C@@H]23 | 1.5%
14 | O=C(O)CCC[C@@H]1[C@H]2CCCN3CCC[C@H](CN1Cc1ccccc1F)[C@@H]23 | 1.6%
15 | O=C(O)CCC[C@@H]1[C@H]2CCCN3CCC[C@H](CN1Cc1cccc(F)c1)[C@@H]23 | 25.2%
16 | O=C(O)CCC[C@@H]1[C@H]2CCCN3CCC[C@H](CN1Cc1ccc(F)cc1)[C@@H]23 | 2%
17 | O=C(O)CCC[C@@H]1[C@H]2CCCN3CCC[C@H](CN1Cc1cccc(Cl)c1)[C@@H]23 | 22.8%
18 | O=C(O)CCC[C@@H]1[C@H]2CCCN3CCC[C@H](CN1Cc1ccc(Cl)cc1)[C@@H]23 | 3.5%
19 | O=C(O)CCC[C@@H]1[C@H]2CCCN3CCC[C@H](CN1Cc1ccc(Br)cc1)[C@@H]23 | 24.9%
20 | O=C(O)CCC[C@@H]1[C@H]2CCCN3CCC[C@H](CN1Cc1ccncc1)[C@@H]23 | 22.3%
21 | NC(=O)CCC[C@@H]1[C@H]2CCCN3CCC[C@H](CN1Cc1ccc(Cl)cc1)[C@@H]23 | 1.7%
22 | CCCN1C[C@H]2CCCN3CCC[C@@H]([C@H]23)[C@H]1CCCCO | 0.9%
23 | CCCCN1C[C@H]2CCCN3CCC[C@@H]([C@H]23)[C@H]1CCCCO | 19.7%
24 | CC(C)(C)CN1C[C@H]2CCCN3CCC[C@@H]([C@H]23)[C@H]1CCCCO | 95.7%
25 | CC(C)CN1C[C@H]2CCCN3CCC[C@@H]([C@H]23)[C@H]1CCCCO | 9.1%
26 | OCCCC[C@@H]1[C@H]2CCCN3CCC[C@H](CN1Cc1ccccc1)[C@@H]23 | 18.7%
27 | Cc1ccc(CN2C[C@H]3CCCN4CCC[C@@H]([C@H]34)[C@H]2CCCCO)cc1 | 17.8%
28 | OCCCC[C@@H]1[C@H]2CCCN3CCC[C@H](CN1Cc1ccccc1F)[C@@H]23 | 30.9%
29 | OCCCC[C@@H]1[C@H]2CCCN3CCC[C@H](CN1Cc1cccc(F)c1)[C@@H]23 | 24.3%
30 | OCCCC[C@@H]1[C@H]2CCCN3CCC[C@H](CN1Cc1ccc(F)cc1)[C@@H]23 | 35.7%
